In ChEMBL document CHEMBL1154067, “Antiviral and cytotoxic activities of aminoarylazo compounds and aryltriazene derivatives” (Bioorg Med Chem, 2009):
Activity calls are given as the source filed them.

Legend:
[1] = test system: Mammalian orthoreovirus 1; test: Antiviral activity against Reovirus-1 infected in BHK-21 cells assessed as inhibition of virus-induced cytopathicity after 3 to 4 days by MTT assay; assay type: functional, organism-based; details: Mammalian orthoreovirus 1, BHK-21
Summary of the method: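 BHK-21 cells seeded at 5 × 10^4 cells/well, grown overnight to confluent monolayers at 37 °C in 5% CO2, then infected at m.o.i. 0.01 in serum-free medium. One hour later, MEM Earle's with 1% final inactivated FCS added, with or without serial compound dilutions. Viability read by MTT after 3–4 days at 37 °C. EC50 is the concentration giving 50% protection from cytopathogenicity.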

[2] = (§1) Cytotoxicity against human MT4 cells after 96 hrs by MTT assay; assay type: cell-based; details: MT4 cells
Summary of the method: (§2)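 Exponentially growing mock-infected MT-4 seeded at 1 × 10^5 cells/mL in RPMI-1640 with 10% FCS, penicillin and streptomycin. Incubated with or without serial compound dilutions at 37 °C, 5% CO2. Viability by MTT after 96 h. CC50 = concentration reducing viability 50%.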

[3] = Cytotoxicity against hamster BHK21 cells assessed as reduction in cell viability after 48 to 96 hrs by MTT assay; assay type: cell-based, Mesocricetus auratus, BHK-21
Summary of the method: (§3)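 Mock-infected cells in maintenance medium, MDBK at 6 × 10^5 and BHK at 1 × 10^6 cells/mL initial density, with or without serial compound dilutions. Run in parallel with antiviral assays. Viability by MTT after 48–96 h at 37 °C, 5% CO2. CC50 = concentration reducing viability 50%.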

[4] = test system: Poliovirus 1; test: Antiviral activity against Human poliovirus 1 strain Sabin after 2 days by plaque reduction assay; assay type: functional; details: for EC50: Enterovirus C, 48 h
[5] = test system: Yellow fever virus; test: Antiviral activity against Yellow fever virus infected in BHK-21 cells assessed as inhibition of virus-induced cytopathicity after 3 to 4 days by MTT assay; assay type: functional, organism-based
[6] = test system: Coxsackievirus B2; test: Antiviral activity against Coxsackie virus type B2 virus infected in african green monkey Vero-76 cells after 3 days by plaque reduction assay; assay type: functional, organism-based; details: Enterovirus B, Vero 76, 72 h
Summary of the method: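 Vero 76 cells seeded at 2 × 10^5 cells/well, grown overnight to confluence at 37 °C in 5% CO2, then infected at 50–100 PFU/well. Unadsorbed virus removed. Overlay of DMEM with 1% inactivated FCS and 0.75% methylcellulose, with or without serial compound dilutions. After 3 days at 37 °C, fixed and stained with crystal violet in PBS/50% ethanol; plaques counted. EC50 is the concentration reducing plaque number by 50%.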

[7] = test system: Human alphaherpesvirus 1; test: Antiviral activity against HSV1 infected in Vero-76 cells after 3 days by plaque reduction assay; assay type: functional, organism-based; details: Human alphaherpesvirus 1, Vero 76, 72 h
[8] = (§4) Cytotoxicity against african green monkey Vero 76 cells by crystal violet staining; assay type: cell-based; details: chlorocebus sabaeus, Vero 76 cells
Summary of the method: (§5)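 Mock-infected Vero 76 seeded at 4 × 10^5 cells/mL, run in parallel with plaque assays, with or without serial compound dilutions. Cell number of monolayers determined by crystal violet staining. CC50 = concentration reducing viable cell number 50%.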

[9] = test system: Vaccinia virus; test: Antiviral activity against Vaccinia virus after 3 days by plaque reduction assay; assay type: functional, organism-based; details: Orthopoxvirus vaccinia
[10] = test system: Human immunodeficiency virus 1; test: Antiviral activity against HIV1 infected in human MT4 cells assessed as inhibition of virus-induced cytopathicity after 4 days by MTT assay; assay type: functional, organism-based
[11] = test system: Bovine viral diarrhea virus 1; test: Antiviral activity against Bovine viral diarrhea virus infected in MDBK cells assessed as inhibition of virus-induced cytopathicity after 3 to 4 days by MTT assay; assay type: functional, organism-based; details: Bovine viral diarrhea virus isolates and strains
[12] = Cytotoxicity against MDBK cells after 48 to 96 hrs by MTT assay; assay type: cell-based, Bos taurus; details: cattle; summary of the method: as §3
[13] = test system: Vesicular stomatitis virus; test: Antiviral activity against Vesicular stomatitis virus after 2 days by plaque reduction assay; assay type: functional, organism-based
[14] = test system: Respiratory syncytial virus; test: Antiviral activity against Respiratory syncytial virus A2 infected in Vero-76 cells after 5 days by plaque reduction assay; assay type: functional, organism-based; details: human respiratory syncytial virus, A2, Vero 76, 120 h
[15] = test system: MT4; test: as §1; assay type: cell-based; details: mt4, 96 h; summary of the method: as §2
[16] = test system: Vero; test: as §4; assay type: cell-based; details: chlorocebus sabaeus, vero; summary of the method: as §5

| Structure (SMILES) | EC50 [1] [µM] | CC50 at 96 h [2] [µM] | CC50 ([3]; BHK21 cells) [µM] | EC50 [4] [µM] | EC50 [5] [µM] | EC50 [6] [µM] | EC50 [7] [µM] | CC50 [8] [µM] | Activity [9] | inhibition [10] | EC50 [11] [µM] | CC50 ([12]; MDBK cells) [µM] | Activity [13] | EC50 [14] [µM] | CC50 [15] [µM] | CC50 ([3]; bhk-21) [µM] | Activity [4] | CC50 [16] [µM] | CC50 ([12]; mdbk) [µM] |
| --- | --- | --- | --- | --- | --- | --- | --- | --- | --- | --- | --- | --- | --- | --- | --- | --- | --- | --- | --- |
| CN(C)CCCN(/N=N/c1ccccc1)c1cccc(C(F)(F)F)c1 | > 49 | 14 | 49 | > 20 | ≥ 49 | ≥ 20 | 14 | 20 | inactive | inactive | > 38 | 38 | inactive | > 20 | – | – | – | – | – |
| Nc1nc2c(ncn2COCCO)c(=O)[nH]1 [ACYCLOVIR] | > 100 | > 100 | > 100 | > 100 | > 100 | > 100 | – | > 100 | – | – | > 100 | > 100 | – | > 100 | – | – | – | – | – |
| NC(=O)c1ncn([C@@H]2O[C@H](CO)[C@@H](O)[C@H]2O)n1 [RIBAVIRIN] | > 100 | – | > 100 | > 100 | > 100 | > 100 | > 100 | > 100 | – | – | 7 | > 100 | – | 7 | 31 | – | – | – | – |
| C[C@@]1(O)[C@H](O)[C@@H](CO)O[C@H]1n1cnc2c(=O)[nH]c(N)nc21 [2'-B-METHYL-GUANOSINE] | 2.4 | > 100 | – | > 100 | 1.8 | – | > 100 | > 100 | – | – | – | > 100 | – | > 100 | – | 90 | – | – | – |
| CN(C)CCCNc1ccc(/N=N/c2ccc([N+](=O)[O-])cc2)cc1 | > 100 | – | – | – | > 100 | > 60 | > 60 | – | inactive | inactive | > 100 | – | inactive | > 60 | 19 | > 100 | inactive | 60 | > 100 |
| Cc1c(/N=N/c2ccccc2)ccc(NC[C@@H]2CCCN3CCCC[C@H]23)c1C | > 47 | – | – | – | 9 | > 60 | > 60 | – | inactive | inactive | 2.5 | – | inactive | > 60 | 31 | 47 | inactive | 60 | 48 |
| CN(C)CCCN(/N=N/c1cc(F)ccc1F)c1cccc(C(F)(F)F)c1 | > 54 | – | – | > 30 | > 54 | > 30 | > 30 | – | inactive | inactive | 90 | – | inactive | > 30 | 16 | 54 | – | 30 | > 100 |
| Cc1c(/N=N/c2cccc(C(F)(F)F)c2)ccc(NC[C@@H]2CCCN3CCCC[C@H]23)c1C | > 100 | – | – | – | > 100 | > 80 | > 80 | – | inactive | inactive | 7 | – | inactive | > 80 | 77 | ≥ 100 | inactive | 80 | 52 |
